What all share (format): functional
Experiment [1] can be described thus: Cytotoxicity against human prostate cancer cells after 48 hrs by coulter counting. The note with it: Cancer cell lines. An outline of the steps:
(§1)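 NCI 60-cell-line panel covering nine tumour subpanels, tested over a 5-log dose range. Compounds were dissolved in DMSO and diluted in phosphate-buffered saline to a final DMSO below 1%. Wells held 6 × 10⁴ cells/ml and were run in duplicate. Controls contained PBS and DMSO at matching dilutions. Incubation was at 37 °C in humidified 5% CO₂. GI₅₀, TGI and LC₅₀ were reported.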

In experiment [2] the test system is UACC-257. Nature of the experiment: Growth inhibition of human UACC257 cells at 10 uM after 48 hrs by coulter counting. The note with it: for inhibition of growth at 10 µM: UACC-257, 48 h, read-out: GI. An outline of the steps:
(§2)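 Single-dose screen in the NCI 60 human tumor cell line panel (nine subpanels). Compounds dissolved in DMSO and diluted in phosphate buffered saline, keeping final DMSO below 1%. Added in duplicate wells to cells at 6 × 10⁴ cells/ml. Controls held PBS and DMSO at matching dilutions. Incubated at 37 °C, humidified, 5% CO₂. Reported as percent growth of treated cells.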

Experiment [3] concerns MOLT-4. In words: Growth inhibition of human MOLT4 cells at 10 uM after 48 hrs by coulter counting. Particulars: for inhibition of growth at 10 µM: MOLT-4, 48 h, read-out: GI. The essentials: (§3)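 Single-dose primary screen across the full NCI 60-cell-line panel. Stocks were made in DMSO and diluted in PBS to a final DMSO below 1%. Cultures at 6 × 10⁴ cells/ml were run in duplicate wells alongside PBS/DMSO vehicle controls at 37 °C in humidified 5% CO₂. Data were expressed as percent growth of treated cells.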

The subject of experiment [4] is RPMI-8226. In words: Growth inhibition of human RPMI8226 cells at 10 uM after 48 hrs by coulter counting. An outline of the steps: as §3
Experiment [5] has as its system SR. Nature of the experiment: Growth inhibition of human SR cells at 10 uM after 48 hrs by coulter counting. An outline of the steps: as §2
Experiment [6] concerns EKVX. Nature of the experiment: Growth inhibition of human EKVX cells at 10 uM after 48 hrs by coulter counting. The note with it: read-out: GI. The essentials:
as §3

The test system of experiment [7] is NCI-H460. Nature of the experiment: Growth inhibition of human NCI-H460 cells at 10 uM after 48 hrs by coulter counting. An outline of the steps:
as §3

The test system of experiment [8] is HT-29. In words: Growth inhibition of human HT-29 cells at 10 uM after 48 hrs by coulter counting. An outline of the steps: as §3
For experiment [9], the system named is U-251. In words: Growth inhibition of human U251 cells at 10 uM after 48 hrs by coulter counting. Particulars: for inhibition of growth at 10 µM: U-251, 48 h, read-out: GI. An outline of the steps: as §2
For experiment [10], the system named is MDA-MB-435. In words: Growth inhibition of human MDA-MB-435 cells at 10 uM after 48 hrs by coulter counting. The essentials: as §3
The subject of experiment [11] is SK-MEL-5. In words: Growth inhibition of human SK-MEL-5 cells at 10 uM after 48 hrs by coulter counting. The note with it: SK-MEL-5, 48 h, read-out: GI. The essentials: as §3
Experiment [12] concerns NCI/ADR-RES. In words: Growth inhibition of human NCI/ADR-RES cells at 10 uM after 48 hrs by coulter counting. The note with it: for inhibition of growth at 10 µM: read-out: GI. The essentials: as §3
In experiment [13] the test system is CAKI-1. Nature of the experiment: Growth inhibition of human Caki1 cells at 10 uM after 48 hrs by coulter counting. The essentials:
as §3

In experiment [14] the test system is MCF7. In words: Growth inhibition of human MCF7 cells at 10 uM after 48 hrs by coulter counting. The note with it: MCF7, 48 h, read-out: GI. The essentials:
as §3

Experiment [15] has as its system OVCAR-3. In words: Growth inhibition of human OVCAR3 cells at 10 uM after 48 hrs by coulter counting. The essentials: as §3
The test system of experiment [16] is SN12C. Nature of the experiment: Growth inhibition of human SN12C cells at 10 uM after 48 hrs by coulter counting. Particulars: read-out: GI. The essentials: as §3
The test system of experiment [17] is TK-10. In words: Growth inhibition of human TK10 cells at 10 uM after 48 hrs by coulter counting. The note with it: TK-10, 48 h, read-out: GI. An outline of the steps: as §2
Experiment [18] is described as follows: Cytotoxicity against human leukemia cells after 48 hrs by coulter counting. The note with it: Leukemia cell; for CC50: read-out: LC50 (the source's name). The essentials: as §1

The source made the active and inactive calls. The calls are words filed in the database; no cut-off is given here.

As to `CCN1CC2=C(N=C3SC=CN3C2c2ccc(OC)cc2)/C(=C/c2ccc(OC)cc2)C1` (stereo unspecified), the 50% growth inhibitory concentration (GI50) in [1] was found to be 2.8 µM; in [18] it was 2.7 µM. In addition, the LC50 (concentration killing 50% of cells) in experiment [1] turned out to be 68.1 µM. For the same compound, the values for the concentration for total growth inhibition (TGI) in experiment [1] and in [18] were 43.9 µM and 81.6 µM, respectively. The inhibition of growth at 10 µM came out at 44.8% in [2]; 90.4% in experiment [3]; 51.9% in experiment [6]; 74.4% in experiment [11]; 76.9% in experiment [12]; 78.3% in [13] (CAKI-1, 48 h, read-out: GI). Also, the inhibition of growth at 10 µM was 74.3% in [14], 96.9% in experiment [16] and 70% in experiment [17]. For the same compound, the “growth inhibition (GI)” value in experiment [4], in experiment [5], in experiment [7], in [8], in [9] and in [10] was “Active” in each case. The “growth inhibition (GI)” value in experiment [15] was “Active”. For the same compound, the CC50 in [18] is above 100 µM.

Turning to `CCN1CC2=C(N=C3SC=CN3C2c2ccc(OC)c(OC)c2)/C(=C/c2ccc(OC)c(OC)c2)C1` (stereo unspecified), the concentration for 50% growth inhibition (GI50) in [1] worked out at 3.4 µM; in [18] it was 2.6 µM. The compound also yielded an LC50 (concentration killing 50% of cells) in experiment [1] of 68.4 µM. Further, the TGI in experiment [1] worked out at 29.8 µM; in experiment [18], 30.7 µM. Besides, the inhibition of growth at 10 µM in experiment [2] came out at 63.2%; in [3], 67.9%; in experiment [6] it was 27.1%; in experiment [9], 90%; in [11] it was 60.9%; in [12], 91.2%. Moreover, the inhibition of growth at 10 µM in experiment [14] stood at 80.5%; in experiment [16], 83.1%; in experiment [17], 46.5%. Further, the “growth inhibition (GI)” value in experiment [4], in experiment [5], in experiment [7], in experiment [8], in experiment [10] and in [13] was “Active” throughout. Moreover, the “growth inhibition (GI)” value in experiment [15] is “Active”. In addition, the CC50 in experiment [18] is above 100 µM.

Consider `CCN1CC2=C(N=C3SC=C(C)N3C2c2ccc(OC)c(OC)c2)/C(=C/c2ccc(OC)c(OC)c2)C1` (stereo unspecified), for which the concentration for 50% growth inhibition (GI50) in [1] was 2.8 µM; in experiment [18] it was 4 µM. In experiment [1], this compound had an LC50 (concentration killing 50% of cells) of 79.2 µM. The TGI in [1] came to 53.4 µM; in [18] it was 81.9 µM. Moreover, the “growth inhibition (GI)” value in experiment [2], in experiment [3], in experiment [4], in experiment [5], in experiment [7] and in experiment [8] was “Active” in each case. In addition, the “growth inhibition (GI)” value in experiment [10], in [12], in experiment [13] and in experiment [15] was “Active” each time. Besides, the inhibition of growth at 10 µM in experiment [6] was found to be 37.5%; in [9] it was 97.9%; in experiment [11] it was 87.2%; in experiment [14], 84.5%; in experiment [16], 93.7%; in [17], 98.8%. Also, the CC50 in experiment [18] is above 100 µM.
